Data published in ChEMBL document CHEMBL4359914, “Design, synthesis and biological evaluation of stereo- and regioisomers of amino aryl esters as multidrug resistance (MDR) reversers” (Eur J Med Chem, 2019).

How the values were obtained:
[1] = Chemical stability of compound assessed as half life in PBS at 1 uM incubated 120 mins by LC-MS/MS analysis; format: physicochemical
Outline: (§1)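 Analyte added to PBS or human plasma (healthy volunteer, stored at -80 °C) to 1 μM; incubated at 37 °C for 0, 30, 60 and 120 min, triplicate per time point. Internal standard solution added, centrifuged, supernatant dried under nitrogen and redissolved. Analyte quantified by LC-MS/MS in MRM mode; half-life derived from decay rate k.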

[2] = Stability of compound in human plasma assessed as half life at 1 uM incubated for 120 min by LC-MS/MS analysis; format: ADME, cell-free; outline: as §1
[3] = target: T1, ATP-dependent translocase ABCB1 (Homo sapiens, UniProt P08183); test: Inhibition of P-gp (unknown origin) expressed in MDCK-MDR1 cells assessed as increase in calcein-AM accumulation incubated for 30 mins by calcein-AM dye based fluorescence assay; format: cell-based
[4] = target: T2, Broad substrate specificity ATP-binding cassette transporter ABCG2 (Homo sapiens, UniProt Q9UNQ0); test: Inhibition of BCRP (unknown origin) expressed in MDCK cells assessed as increase in Hoechst 33342 accumulation incubated for 30 mins by Hoechst 33342 dye based fluorescence assay; format: cell-based; conditions: read-out: EC50
T2 sequence (Q9UNQ0 whole entry): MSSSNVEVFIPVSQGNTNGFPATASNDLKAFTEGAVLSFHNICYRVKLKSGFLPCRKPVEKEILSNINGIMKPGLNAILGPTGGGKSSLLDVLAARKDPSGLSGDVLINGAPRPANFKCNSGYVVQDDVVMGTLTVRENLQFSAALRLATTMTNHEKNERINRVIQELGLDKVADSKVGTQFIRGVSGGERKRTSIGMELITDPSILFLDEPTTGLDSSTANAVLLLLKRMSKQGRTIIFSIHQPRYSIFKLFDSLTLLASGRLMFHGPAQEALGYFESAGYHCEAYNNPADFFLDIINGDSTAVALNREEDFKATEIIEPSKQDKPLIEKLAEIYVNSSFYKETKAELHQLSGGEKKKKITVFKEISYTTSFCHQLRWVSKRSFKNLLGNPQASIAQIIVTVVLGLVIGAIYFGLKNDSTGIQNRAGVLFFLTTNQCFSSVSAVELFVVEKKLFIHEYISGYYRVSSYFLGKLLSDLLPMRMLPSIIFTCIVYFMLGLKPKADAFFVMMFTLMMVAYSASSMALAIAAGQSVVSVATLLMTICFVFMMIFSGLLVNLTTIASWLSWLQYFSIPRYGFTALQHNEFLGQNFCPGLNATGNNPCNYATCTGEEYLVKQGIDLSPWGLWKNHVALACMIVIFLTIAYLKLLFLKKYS

[5] = target: T1, ATP-dependent translocase ABCB1; test: Inhibition of P-gp in human K562/DOX cells assessed as drug level causing 50% increase in nuclear pirarubicin concentration incubated for 30 mins by fluorescence based assay; format: cell-based; conditions: read-out: I0.5
[6] = target: T1, ATP-dependent translocase ABCB1; test: Inhibition of P-gp in human K562/DOX cells assessed as drug level causing maximum increase in nuclear pirarubicin concentration incubated for 30 mins by fluorescence based assay relative to control; format: cell-based; conditions: 0.5 h
[7] = target: T1, ATP-dependent translocase ABCB1; test: Inhibition of MDR1 (unknown origin) expressed in MDCK-MDR1 cells assessed as decrease in ATP consumption incubated for 2 hrs by ATPlite luminescence assay; format: cell-based; conditions: mdck-mdr1, 2 h
P-gp (MDR1, ABCB1) = P-gp (MDR1, ABCB1) (Homo sapiens, UniProt P08183); test: Inhibition of MDR1 (unknown origin) expressed in MDCK-MDR1 cells assessed as decrease in ATP consumption at 10 uM incubated for 2 hrs by ATPlite luminescence assay relative to control; format: cell-based; conditions: MDCK-MDR1 cells expressing MDR1
P-gp (MDR1, ABCB1), sequence (P08183 whole entry): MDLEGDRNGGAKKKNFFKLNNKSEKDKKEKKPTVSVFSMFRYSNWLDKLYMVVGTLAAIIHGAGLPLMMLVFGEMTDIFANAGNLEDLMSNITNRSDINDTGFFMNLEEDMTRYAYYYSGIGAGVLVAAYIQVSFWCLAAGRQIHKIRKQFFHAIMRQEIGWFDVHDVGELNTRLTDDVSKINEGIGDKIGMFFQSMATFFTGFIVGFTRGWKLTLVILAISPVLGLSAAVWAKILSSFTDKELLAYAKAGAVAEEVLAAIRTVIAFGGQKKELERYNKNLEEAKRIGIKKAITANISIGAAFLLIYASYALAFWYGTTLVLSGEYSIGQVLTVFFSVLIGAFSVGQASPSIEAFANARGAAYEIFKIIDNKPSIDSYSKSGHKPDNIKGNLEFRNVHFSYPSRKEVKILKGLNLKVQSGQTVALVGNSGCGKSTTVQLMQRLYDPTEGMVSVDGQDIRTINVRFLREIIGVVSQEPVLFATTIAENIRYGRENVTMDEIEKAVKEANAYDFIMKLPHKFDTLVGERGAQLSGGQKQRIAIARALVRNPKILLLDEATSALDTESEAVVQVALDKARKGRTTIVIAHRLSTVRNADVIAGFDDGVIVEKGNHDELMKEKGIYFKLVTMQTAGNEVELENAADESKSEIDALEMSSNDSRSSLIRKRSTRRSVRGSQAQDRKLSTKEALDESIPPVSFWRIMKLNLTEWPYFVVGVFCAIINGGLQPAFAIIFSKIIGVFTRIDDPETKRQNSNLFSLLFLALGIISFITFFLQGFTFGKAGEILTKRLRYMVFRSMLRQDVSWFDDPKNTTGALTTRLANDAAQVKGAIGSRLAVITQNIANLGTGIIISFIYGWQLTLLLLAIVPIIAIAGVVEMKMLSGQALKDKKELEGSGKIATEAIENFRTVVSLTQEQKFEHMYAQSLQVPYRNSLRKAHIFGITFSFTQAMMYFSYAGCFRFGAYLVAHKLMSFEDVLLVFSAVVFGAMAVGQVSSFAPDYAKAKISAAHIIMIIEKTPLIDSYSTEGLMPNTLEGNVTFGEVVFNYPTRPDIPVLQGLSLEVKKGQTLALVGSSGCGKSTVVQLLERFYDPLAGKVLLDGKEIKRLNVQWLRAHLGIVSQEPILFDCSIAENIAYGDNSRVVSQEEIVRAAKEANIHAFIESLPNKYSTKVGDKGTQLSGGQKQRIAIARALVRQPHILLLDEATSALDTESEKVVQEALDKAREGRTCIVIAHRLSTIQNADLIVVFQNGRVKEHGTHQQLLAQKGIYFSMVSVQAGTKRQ

T1 sequence (P08183 whole entry): as above

Row | Structure (SMILES) | half-life at 1 µM [1] [h] | half-life at 1 µM [2] [h] | EC50 [3] [nM] | EC50 [4] [nM] | IC50 [5] [nM] | Alpha max [6] | inhibition (INH) [7] | inhibition at 2 h, 10 µM (P-gp (MDR1, ABCB1)) [%]
1 | COc1cc(/C=C/C(=O)OCCCCCCCN(C)C[C@H](C)COC(=O)c2c3ccccc3cc3ccccc23)cc(OC)c1OC | ≥ 4 | ≥ 4 | 1040 | 7200 | 80 | 0.99 | Not Active | 
2 | COc1cc(/C=C/C(=O)OC[C@H](C)CN(C)CCCCCCCOC(=O)c2c3ccccc3cc3ccccc23)cc(OC)c1OC | ≥ 4 | ≥ 4 | 1400 | 6400 | 970 | 0.65 | Not Active | 
3 | COc1cc(/C=C/C(=O)OC[C@@H](C)CN(C)CCCCCCCOC(=O)c2cc(OC)c(OC)c(OC)c2)cc(OC)c1OC | ≥ 4 | 0.5 | 320 | 2300 | 380 | 0.74 | Not Active | 
4 | COc1cc(/C=C/C(=O)OCCCCCN(C)C[C@H](C)COC(=O)c2c3ccccc3cc3ccccc23)cc(OC)c1OC | ≥ 4 | ≥ 4 | 760 | 4600 | 80 | 0.75 | Not Active | 
5 | COc1cc(/C=C/C(=O)OC[C@H](C)CN(C)CCCCCCCOC(=O)c2cc(OC)c(OC)c(OC)c2)cc(OC)c1OC | ≥ 4 | 1.23 | 820 | 4700 | 590 | 0.81 | Not Active | 
6 | COc1cc(/C=C/C(=O)OCCCN(C)C[C@@H](C)COC(=O)c2cc(OC)c(OC)c(OC)c2)cc(OC)c1OC | ≥ 4 | 0.9 | 73 | 9500 | 110 | 0.99 | Not Active | 
7 | COc1cc(/C=C/C(=O)OC[C@@H](C)CN(C)CCCCCOC(=O)c2c3ccccc3cc3ccccc23)cc(OC)c1OC | ≥ 4 | ≥ 4 | 690 | 4700 | 30 | 0.79 | Not Active | 
8 | COc1cc(/C=C/C(=O)OCCCCCCCN(C)C[C@H](C)COC(=O)c2cc(OC)c(OC)c(OC)c2)cc(OC)c1OC | ≥ 4 | ≥ 4 | 550 | 2500 | 130 | 0.7 | Not Active | 
9 | COc1cc(/C=C/C(=O)OC[C@H](C)CN(C)CCCOC(=O)c2c3ccccc3cc3ccccc23)cc(OC)c1OC | ≥ 4 | ≥ 4 | 950 | 5900 | 80 | 0.99 | Not Active | 
10 | COc1cc(/C=C/C(=O)OC[C@H](C)CN(C)CCCOC(=O)c2cc(OC)c(OC)c(OC)c2)cc(OC)c1OC | ≥ 4 | 1.95 | 710 | 33500 | 140 | 0.99 | Not Active | 
11 | COc1cc(/C=C/C(=O)OC[C@@H](C)CN(C)CCCOC(=O)c2cc(OC)c(OC)c(OC)c2)cc(OC)c1OC | ≥ 4 | 0.483 | 1380 | 3700 | 90 | 0.75 |  | 20
12 | COc1cc(/C=C/C(=O)OC[C@@H](C)CN(C)CCCOC(=O)c2c3ccccc3cc3ccccc23)cc(OC)c1OC | ≥ 4 | ≥ 4 | 910 | 2300 | 180 | 0.79 | Not Active | 
13 | COc1cc(/C=C/C(=O)OCCCCCN(C)C[C@@H](C)COC(=O)c2c3ccccc3cc3ccccc23)cc(OC)c1OC | ≥ 4 | ≥ 4 | 810 | 4600 | 230 | 0.89 | Not Active | 
14 | COc1cc(/C=C/C(=O)OCCCCCCCN(C)C[C@@H](C)COC(=O)c2c3ccccc3cc3ccccc23)cc(OC)c1OC | ≥ 4 | ≥ 4 | 990 | 6200 | 200 | 0.93 | Not Active | 
15 | COc1cc(/C=C/C(=O)OCCCCCCCN(C)C[C@@H](C)COC(=O)c2cc(OC)c(OC)c(OC)c2)cc(OC)c1OC | ≥ 4 | ≥ 4 | 650 | 4300 | 120 | 0.83 | Not Active | 
16 | COc1cc(/C=C/C(=O)OC[C@@H](C)CN(C)CCCCCCCOC(=O)c2c3ccccc3cc3ccccc23)cc(OC)c1OC | ≥ 4 | ≥ 4 | 930 | 5600 | 890 | 0.8 | Not Active | 
17 | COc1cc(/C=C/C(=O)OC[C@H](C)CN(C)CCCCCOC(=O)c2c3ccccc3cc3ccccc23)cc(OC)c1OC | ≥ 4 | ≥ 4 | 720 | 2300 | 80 | 0.88 | Not Active | 
18 | COc1cc(/C=C/C(=O)OCCCCCN(C)C[C@H](C)COC(=O)c2cc(OC)c(OC)c(OC)c2)cc(OC)c1OC | ≥ 4 | ≥ 4 | 110 | 8100 | 240 | 0.75 | Not Active | 
19 | COc1cc(/C=C/C(=O)OCCCN(C)C[C@@H](C)COC(=O)c2c3ccccc3cc3ccccc23)cc(OC)c1OC | ≥ 4 | ≥ 4 | 960 | 6800 | 170 | 0.8 | Not Active | 
20 | COc1cc(/C=C/C(=O)OC[C@@H](C)CN(C)CCCCCOC(=O)c2cc(OC)c(OC)c(OC)c2)cc(OC)c1OC | ≥ 4 | 0.3 | 1100 | 4200 | 80 | 0.99 | Not Active | 
21 | COc1cc(/C=C/C(=O)OCCCN(C)C[C@H](C)COC(=O)c2c3ccccc3cc3ccccc23)cc(OC)c1OC | ≥ 4 | ≥ 4 | 910 | 11000 | 40 | 0.99 | Not Active | 
